Assays:
[1] = biological target: Fibroblast growth factor receptor 1 (Homo sapiens, UniProt P11362); test: Inhibition of phosphorylation of a random glutamate/tyrosine copolymer in lysates of transfected Sf9 insect cells overexpressing human fibroblast growth factor receptor 1
Procedure, shortened: (§1)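 Kinase source was lysate of transfected Sf9 insect cells overexpressing the receptor. Substrate was a random glutamate/tyrosine (4:1) copolymer, and the read-out was its phosphorylation. IC50 was the drug concentration (µM) giving inhibition.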

[2] = biological target: Platelet-derived growth factor receptor beta (Mus musculus, UniProt P05622); test: Inhibition of phosphorylation of a random glutamate/tyrosine copolymer in lysates of transfected Sf9 insect cells overexpressing mouse platelet-derived growth factor receptor beta; procedure, shortened: as §1
Chain of Platelet-derived growth factor receptor beta (P05622 whole entry): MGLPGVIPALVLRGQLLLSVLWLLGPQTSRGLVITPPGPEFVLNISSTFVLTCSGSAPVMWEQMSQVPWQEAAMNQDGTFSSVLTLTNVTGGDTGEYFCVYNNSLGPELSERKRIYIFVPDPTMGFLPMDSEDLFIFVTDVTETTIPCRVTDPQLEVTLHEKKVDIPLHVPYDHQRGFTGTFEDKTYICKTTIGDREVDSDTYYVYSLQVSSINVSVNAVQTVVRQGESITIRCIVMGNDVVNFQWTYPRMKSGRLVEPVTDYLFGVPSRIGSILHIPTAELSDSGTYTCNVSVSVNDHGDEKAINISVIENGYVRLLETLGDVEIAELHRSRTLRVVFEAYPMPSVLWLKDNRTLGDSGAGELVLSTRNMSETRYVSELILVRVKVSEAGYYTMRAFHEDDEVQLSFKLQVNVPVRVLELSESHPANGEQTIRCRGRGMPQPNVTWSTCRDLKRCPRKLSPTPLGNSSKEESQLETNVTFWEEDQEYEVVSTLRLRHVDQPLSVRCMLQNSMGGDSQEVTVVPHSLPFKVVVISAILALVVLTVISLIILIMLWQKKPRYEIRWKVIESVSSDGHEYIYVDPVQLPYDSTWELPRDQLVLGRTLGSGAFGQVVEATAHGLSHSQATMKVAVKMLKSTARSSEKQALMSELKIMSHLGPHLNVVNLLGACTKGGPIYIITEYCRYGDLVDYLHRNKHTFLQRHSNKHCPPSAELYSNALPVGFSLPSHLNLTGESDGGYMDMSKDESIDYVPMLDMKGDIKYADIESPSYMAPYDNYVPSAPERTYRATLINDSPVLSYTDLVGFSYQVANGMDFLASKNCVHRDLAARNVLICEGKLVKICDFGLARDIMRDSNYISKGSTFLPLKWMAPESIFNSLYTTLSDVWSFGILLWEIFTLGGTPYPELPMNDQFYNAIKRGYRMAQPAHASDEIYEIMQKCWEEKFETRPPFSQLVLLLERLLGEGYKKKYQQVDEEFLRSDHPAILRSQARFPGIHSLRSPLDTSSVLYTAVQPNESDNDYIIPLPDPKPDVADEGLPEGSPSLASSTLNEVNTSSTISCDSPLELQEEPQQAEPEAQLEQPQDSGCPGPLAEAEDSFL

[3] = biological target: Platelet-derived growth factor receptor (PDGFr) (Rattus norvegicus, UniProt P20786+Q05030); test: Inhibition of PDGF-stimulated Platelet-derived growth factor receptor autophosphorylation in rat aorta vascular smooth muscle cells.; assay type: functional
Procedure, shortened: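 Rat aortic vascular smooth muscle cells, serum-starved, were exposed to compound for 2 h before stimulation with PDGF-BB at 25 ng/mL. Cell lysates or immunoprecipitates were analysed by Western blot with anti-phosphotyrosine antibody.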

Chain of Fibroblast growth factor receptor 1 (P11362 whole entry): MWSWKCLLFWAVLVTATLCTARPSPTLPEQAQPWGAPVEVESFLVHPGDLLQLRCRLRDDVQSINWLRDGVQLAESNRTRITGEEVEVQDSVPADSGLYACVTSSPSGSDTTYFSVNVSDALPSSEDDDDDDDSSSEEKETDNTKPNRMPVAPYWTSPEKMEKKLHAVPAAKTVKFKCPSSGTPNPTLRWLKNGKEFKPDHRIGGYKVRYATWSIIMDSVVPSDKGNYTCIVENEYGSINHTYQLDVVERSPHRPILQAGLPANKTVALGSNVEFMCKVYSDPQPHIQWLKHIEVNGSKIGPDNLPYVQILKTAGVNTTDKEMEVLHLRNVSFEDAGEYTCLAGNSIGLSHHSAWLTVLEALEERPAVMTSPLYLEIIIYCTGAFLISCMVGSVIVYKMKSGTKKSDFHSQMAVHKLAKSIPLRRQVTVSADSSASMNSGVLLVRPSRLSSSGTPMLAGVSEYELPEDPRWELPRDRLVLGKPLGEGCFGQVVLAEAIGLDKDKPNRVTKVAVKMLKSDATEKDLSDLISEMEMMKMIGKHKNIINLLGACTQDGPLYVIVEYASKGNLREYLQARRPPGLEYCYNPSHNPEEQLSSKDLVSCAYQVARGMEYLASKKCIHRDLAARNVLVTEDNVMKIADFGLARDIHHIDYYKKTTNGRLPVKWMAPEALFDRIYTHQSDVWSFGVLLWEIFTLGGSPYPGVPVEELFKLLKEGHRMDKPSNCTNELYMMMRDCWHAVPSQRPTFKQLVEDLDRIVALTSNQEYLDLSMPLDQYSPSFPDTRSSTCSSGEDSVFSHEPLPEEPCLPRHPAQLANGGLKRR

SMILES | IC50 [1] [µM] | IC50 [2] [µM] | IC50 [3] [µM]
O=C(O)c1ccc2ncn(-c3ccccc3)c2c1 | 50 | 50 | 
COc1cccc2c1ncn2-c1ccccc1 | > 50 | 50 | 
NC(=O)c1cccc2c1ncn2-c1ccccc1 | > 50 | > 50 | 
Cc1cccc2c1ncn2-c1ccccc1 | > 50 | > 50 | 
CC(=O)c1ccc2c(c1)ncn2-c1ccccc1 |  | 0.86 | 
Clc1cccc(-n2cnc3ccccc32)c1 | 50 | 47 | 
O=C(O)c1cccc(-n2cnc3ccccc32)c1 | > 50 | > 50 | 
O=[N+]([O-])c1cccc2c1ncn2-c1ccccc1 | > 50 | > 50 | 
O=Cc1ccccc1-n1cnc2ccccc21 | > 50 | > 50 | 
Cc1nc2ccccc2n1-c1ccccc1 | > 50 | > 50 | 
Oc1nc2ccccc2n1-c1ccccc1 | > 50 | > 50 | 
NC(=O)c1cccc2ncn(-c3ccccc3)c12 | > 50 | > 50 | 
O=Cc1cccc(-n2cnc3ccccc32)c1 | 50 |  | 
O=C(O)c1ccccc1-n1cnc2ccccc21 | > 50 | > 50 | 
Cc1ccc2c(c1)ncn2-c1ccccc1 | 50 |  | 
Nc1ccc2ncn(-c3ccccc3)c2c1 | > 50 | 23 | 
COC(=O)c1ccc2c(c1)ncn2-c1ccccc1 |  | 0.83 | 0.15
COc1ccc(-n2cnc3ccccc32)cc1 | > 50 | 13 | 
Oc1ccc2ncn(-c3ccccc3)c2c1 | > 50 |  | 
Cc1ccccc1-n1cnc2ccccc21 | > 50 | > 50 | 
O=[N+]([O-])c1ccc2c(c1)ncn2-c1ccccc1 | > 50 | 16 | 
COc1cccc2ncn(-c3ccccc3)c12 | 50 | 37 | 
Cc1cccc2ncn(-c3ccccc3)c12 | > 50 | > 50 | 
c1ccc(-c2nc3ccccc3[nH]2)cc1 | > 50 | > 50 | 
c1cncc(-n2cnc3ccccc32)c1 | > 50 | > 50 | 
O=C(c1ccccc1)n1cnc2ccccc21 | > 50 | > 50 | 
NC(=O)c1ccccc1-n1cnc2ccccc21 | > 50 | > 50 | 

SMILES | IC50 [1] [µM] | IC50 [2] [µM] | IC50 [3] [µM]
COC(=O)c1cccc2ncn(-c3ccccc3)c12 | > 50 | > 50 | 
COC(=O)c1cccc2c1ncn2-c1ccccc1 | > 50 | > 50 | 
c1ccc(-n2cnc3ccccc32)nc1 | > 50 | > 50 | 
Nc1cccc(-n2cnc3ccccc32)c1 | > 50 |  | 
O=C(O)c1ccc(-n2cnc3ccccc32)cc1 | > 50 | > 50 | 
NC(=O)c1ccc(-n2cnc3ccccc32)cc1 | > 50 | 23 | 
COc1ccccc1-n1cnc2ccccc21 | > 50 | > 50 | 
O=[N+]([O-])c1ccc(-n2cnc3ccccc32)cc1 | > 50 | 30 | 
COc1cccc(-n2cnc3ccccc32)c1 | 50 | 25 | 
c1ccc(Cn2cnc3ccccc32)cc1 | > 50 | > 50 | 
Cc1ccc(-n2cnc3ccccc32)cc1 | > 50 | > 50 | 
Cc1ccc2ncn(-c3ccccc3)c2c1 | > 50 | 40 | 
Clc1cccc2c1ncn2-c1ccccc1 | > 50 | > 50 | 
N#Cc1cccc(-n2cnc3ccccc32)c1 | > 50 | > 50 | 
Nc1nc2ccccc2n1-c1ccccc1 | > 50 | > 50 | 
N#Cc1ccc(-n2cnc3ccccc32)cc1 | > 50 | 16 | 
NC(=O)c1ccc2ncn(-c3ccccc3)c2c1 | > 50 | 25 | 
CCOC(=O)c1cccc(-n2cnc3ccccc32)c1 | > 50 | > 50 | 
O=[N+]([O-])c1ccc2ncn(-c3ccccc3)c2c1 | 39 | 50 | 
O=Cc1ccc2c(c1)ncn2-c1ccccc1 | > 50 |  | 
c1ccc2c(c1)ncn2-c1ccncc1 | > 50 | 12 | 
NC(=O)c1cccc(-n2cnc3ccccc32)c1 | > 50 | > 50 | 
COC(=O)c1ccc2ncn(-c3ccccc3)c2c1 | > 50 |  | 
N#Cc1ccccc1-n1cnc2ccccc21 | > 50 | > 50 | 
Nc1cccc2c1ncn2-c1ccccc1 | > 50 | > 50 | 
O=[N+]([O-])c1cccc(-n2cnc3ccccc32)c1 | 35 | 16 | 
Oc1cccc2c1ncn2-c1ccccc1 | > 50 | 11 | > 10

Further lines, results first:

IC50 [1] [µM] | IC50 [2] [µM] | IC50 [3] [µM] | SMILES
> 50 | > 50 |  | c1ccc(-n2ccc3ccccc32)cc1
> 50 | > 50 |  | O=C(O)c1cccc2c1ncn2-c1ccccc1
40 | > 50 |  | O=[N+]([O-])c1cccc2ncn(-c3ccccc3)c12
> 50 | > 50 |  | Clc1cccc2ncn(-c3ccccc3)c12
> 50 | > 50 |  | c1ccc(-n2ncc3ccccc32)cc1
> 50 | 28 |  | c1ccc(-n2cnc3cccnc32)cc1
> 50 | > 50 |  | c1ccc(-n2nnc3ccccc32)cc1
> 50 |  |  | Clc1ccc2ncn(-c3ccccc3)c2c1
> 50 | > 50 |  | Nc1ccccc1-n1cnc2ccccc21
> 50 | > 50 |  | Clc1ccccc1-n1cnc2ccccc21
> 50 | > 50 |  | CC(=O)c1ccccc1-n1cnc2ccccc21
> 50 | 13 |  | O=Cc1ccc(-n2cnc3ccccc32)cc1
> 50 | 50 |  | Clc1ccc(-n2cnc3ccccc32)cc1
> 50 | 24 |  | CC(=O)c1ccc(-n2cnc3ccccc32)cc1
> 50 | 19 |  | CC(=O)c1cccc(-n2cnc3ccccc32)c1
> 50 |  | 2.3 | c1ccc(-n2cnc3ccccc32)cc1
> 50 | 28 |  | Cc1cccc(-n2cnc3ccccc32)c1
> 50 |  | 2 | Nc1ccc(-n2cnc3ccccc32)cc1
> 50 | > 50 |  | O=C(O)c1cccc2ncn(-c3ccccc3)c12
> 50 | > 50 |  | O=[N+]([O-])c1ccccc1-n1cnc2ccccc21
> 50 |  | > 10 | COc1ccc2ncn(-c3ccccc3)c2c1
50 | > 50 |  | Oc1cccc2ncn(-c3ccccc3)c12
> 50 | > 50 |  | Nc1cccc2ncn(-c3ccccc3)c12
> 50 | > 50 |  | Oc1ccccc1-n1cnc2ccccc21
 | 16 |  | NC(=O)c1ccc2c(c1)ncn2-c1ccccc1
> 50 | > 50 |  | c1ccc(C2=Nc3ccccc3NCC2)cc1
50 |  |  | COC(=O)c1ccc(-n2cnc3ccccc32)cc1
> 50 | > 50 |  | CCOC(=O)c1ccccc1-n1cnc2ccccc21
 | 0.43 | 1.9 | COc1ccc2c(c1)ncn2-c1ccccc1
 | 0.44 | 0.13 | Oc1ccc2c(c1)ncn2-c1ccccc1

Source: ChEMBL document CHEMBL1131521, “Structure-activity relationships for 1-phenylbenzimidazoles as selective ATP site inhibitors of the platelet-derived growth factor receptor” (J Med Chem, 1998)
